Bioassay records deposited in PubChem by several laboratories.
In the library only some 2.4% were active in any assay of this set; here they are far more common.
Cardio protect: cardioprotection against H2O2-induced cell death, primary screen, uHTS, H9c2 cells, ATPLite luminescence; H9c2 cardiomyocytes, H2O2 injury protection, 2 h; protection from H2O2 cell death, % at 20 µM; actives 0.63% (n = 360,000);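 active = compounds giving at least 50% protection of heart cells from peroxide-induced death in the single-dose screen, raw or plate-pattern-corrected value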;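 note: 0% = DMSO wells with peroxide and 100% = DMSO wells without peroxide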
PP5 inh: PP5 phosphatase inhibitors, primary screen, biochemical, fluorescence; actives 0.18% (n = 320,000); purified PP5c, OMFP substrate fluorescence; AID 1987, 2009; inhibition, % at 6.7 µM; Serine/threonine-protein phosphatase 5 (Homo sapiens), P53041;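 active = inhibition above the campaign's mean inhibition across all tested compounds plus 3 SD, cut at about 9.5% in these data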;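 note: 0% = DMSO only and 100% = 100 µM cantharidin control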
JMJD2C inh: inhibitors of GASC-1 histone demethylase, primary screen, biochemical, fluorescence, DELFIA europium; inhibition, % at 2.35 µM; AID 2099, 2009; actives 0.069% (n = 330,000); GST-JMJD2C(1-420) H3K9me3 demethylation; Lysine-specific demethylase 4C (Homo sapiens), Q9H3R0;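 active = more than half of a compound's replicate wells show inhibition beyond 50%, single wells judged on their own value; inconclusive = some, but no more than half, of replicates pass 50% inhibition; inactive = no replicate passes 50% inhibition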;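 note: signal counts dimethyl H3K9 product captured on neutravidin plate; 0% = median of DMSO wells and 100% = 0.3 times that DMSO median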
Target sequence (Q9H3R0 1-420 limits assumed): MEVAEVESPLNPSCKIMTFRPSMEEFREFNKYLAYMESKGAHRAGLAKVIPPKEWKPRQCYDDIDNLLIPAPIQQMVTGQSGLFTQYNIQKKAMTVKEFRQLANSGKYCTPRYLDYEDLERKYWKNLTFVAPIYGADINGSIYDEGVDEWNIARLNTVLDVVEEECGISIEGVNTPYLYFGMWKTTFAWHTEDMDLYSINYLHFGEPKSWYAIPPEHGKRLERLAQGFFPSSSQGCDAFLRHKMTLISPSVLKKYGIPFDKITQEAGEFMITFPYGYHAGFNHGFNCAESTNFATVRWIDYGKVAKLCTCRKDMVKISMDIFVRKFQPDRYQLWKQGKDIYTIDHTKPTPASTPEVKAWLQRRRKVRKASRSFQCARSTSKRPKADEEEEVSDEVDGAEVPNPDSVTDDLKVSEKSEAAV
pCIP destab: p/CIP-EGFP fusion destabilizers, primary screen, fluorescence, F442A cells; Q05BA5; 16 h; decrease of EGFP signal, % at 10 µM; actives 0.01% (n = 290,000); AID 1984, 2009;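 active = EGFP signal decrease of at least 30% at 10 µM or well 3 SD below plate mean, unless failing retest; inactive = the rest, including hits failing retest or dose response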
T cruzi repl: inhibitors of intracellular T. cruzi growth, primary screen, luminescence, NIH3T3 host cells | T. cruzi beta-gal in NIH3T3, 90 h | actives 1.4% (n = 300,000) | inhibition, % (concentration not given with the values) | AID 1885, 2009;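 active = mean inhibition across valid replicates above about 55%, limit read from the data; inconclusive = mean below that limit but half or more replicates reach it; inactive = mean below it, under half of replicates reach it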;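 note: signal also drops with host cell toxicity which is not excluded here; 0% = plate median of DMSO wells and 100% = zero luminescence signal; higher percent means less beta-gal luminescence so fewer parasites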
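assay system = mouse NIH/3T3 fibroblasts infected with β-gal-expressing T. cruzi Tulahuen C4 | input = 5,000 NIH/3T3 host cells per well | buffer or medium = DMEM plus 2% FBS | timing = 3 h host attachment, then at least 90 h co-culture | measured by = GalScreen luminescence, 60 min | evaluation = luminescence reflecting intracellular parasite burden, expressed as percent inhibition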
Fh CTSL1 inh: Fasciola hepatica cathepsin L1 inhibitors, primary screen, counter-screen for PFM18AAP inhibitor project, biochemical, QFRET, fluorogenic peptide substrate. recombinant F. hepatica cathepsin L1, Z-Leu-Arg-MCA fluorescence. inhibition, % at 5.96 µM. actives 0.49% (n = 300,000). AID 1906, 2009;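 active = inhibition above the mean of all tested compounds plus 3 SD, set per screening campaign, cut at about 17% in these data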;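 note: 0% = plate median of test compound wells and 100% = 1 µM Z-Phe-Ala-diazomethylketone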
An asterisk follows results filed as active; ? = inconclusive; nt = no result given.

SMILES | Cardio protect | PP5 inh | JMJD2C inh | pCIP destab | T cruzi repl | Fh CTSL1 inh
CCN(CC)C(=O)C1=C(C)N(CCC2=CCCCC2)C(=O)C(CC(=O)NCc2cccc3ccccc23)C1 (configuration not stated) | 11.0 | nt | nt | nt | nt | nt
CNCCCCOc1ccc(C(C)(C)C)cc1Cl | -3.5 | 1.7 | -15.8 | -5.5 | 59.1* | -1.1
Nc1ncc(-c2ccccc2)n1CC1CCCO1 (configuration not stated) | 61.6* | -1.7 | -10.2 | -11.1 | 22.1 | -1.4
COC(=O)c1c(NC(=O)Cn2cnc([N+](=O)[O-])n2)sc2c1CCC(C)C2 (configuration not stated) | -4.4 | 3.2 | -2.2 | -7.9 | 57.7* | 7.3
COc1cc(OC)c2c(-c3cccc(-c4ccc(F)c(Cl)c4)c3)cc(=O)oc2c1 | -10.2 | nt | nt | nt | nt | nt
O=C(Nc1nc(-c2ccccc2)cs1)C1CCCCN1S(=O)(=O)c1ccccc1 (configuration not stated) | -13.9 | 6.5 | 7.6 | 45.5 | 5.7 | 0.5
O=C(Cn1[nH]c(=O)c2ccccc2c1=O)OCC(=O)c1ccccc1 | 44.4 | 1.3 | -2.6 | nt | nt | nt
CN(Cc1ccc(Br)cc1)CC(O)COc1cccc(Br)c1 (configuration not stated) | -1.6 | 4.3 | -4.0 | -5.3 | 19.8 | 0.9
O=C(COC(=O)c1nn(-c2ccccc2C(F)(F)F)cc1O)c1ccc(OC(F)F)cc1 | -4.7 | -2.1 | 22.4 | nt | -8.0 | 0.1
CC[C@H](C)C(C(=O)N1CCN(C(=O)OC(C)(C)C)CC1)n1cc(C(CO)NC(=O)OC(C)(C)C)nn1 (some centres not stated) | 16.0 | -3.7 | 1.3 | 2.0 | -15.9 | 7.2
Cc1cccc(OCC(=O)Nc2nc3ccc([N+](=O)[O-])cc3s2)c1 | -17.9 | 2.8 | -2.5 | 0.2 | -6.2 | -0.9
COCCNC(=O)C(c1ccc(F)cc1)N(C(=O)CCC(=O)Nc1ccccn1)c1cccc(C)c1 (configuration not stated) | 1.2 | -0.8 | 13.3 | -0.2 | 2.0 | 2.2
O=C(c1ccccc1)C1CCN(C(=O)C2CCC(=O)N(Cc3ccccc3F)C2)CC1 (configuration not stated) | -5.5 | 1.3 | 6.3 | 0.9 | 8.3 | -0.9
O=C(C1CC(=O)N(c2ccccc2)C1)N1CCN(c2ccccc2F)CC1 (configuration not stated) | -1.4 | -0.9 | -6.6 | -17.7 | -2.0 | -0.7
COc1ccc(C(CCN)Cc2ccccc2)cc1 (configuration not stated) | -5.1 | -1.2 | -5.2 | 12.8 | 89.4* | -4.8
O=C(Nc1cccc(S(=O)(=O)N2CCOCC2)c1)c1cn(-c2ccccc2)nc1-c1ccccc1 | 2.6 | 1.2 | -10.3 | -15.5 | 9.1 | 2.3
COc1cc(C(=O)Nc2cccc(NC(=O)c3cccs3)c2)cc(OC)c1OC | 32.7 | nt | 3.0 | -3.0 | -19.3 | nt
CC(C)OC(=O)CSc1nnc(-c2ccc(Cl)cc2Cl)o1 | -11.5 | 1.2 | 2.0 | 0.9 | -19.8 | 21.2*
Cc1nc(-c2ccncc2)nc(NCCNc2ncccc2C(F)(F)F)c1Cl | -4.9 | 3.8 | 1.7 | -15.1 | 76.7* | 3.7
O=C(N/N=C/c1cn(-c2ccccc2)nc1-c1cccnc1)c1cccnc1 | 51.5* | -0.8 | 4.6 | 9.2 | 1.7 | 4.3
CC(=O)Nc1ccc(C(=O)N/N=C/c2ccccc2OC(=O)c2ccc(Cl)cc2)cc1 | 56.1* | 2.6 | -32.7 | -9.9 | -5.6 | 1.9
Cc1ccc(-c2nn(-c3ccccc3)c3[nH]c(=O)c(CNCc4ccccc4)cc23)cc1 | 51.6* | 4.5 | -9.0 | 9.5 | 18.4 | -1.8
CCCCN1C(=O)Cc2c1nc(N)c1c(N)nc(N(CCC)CCC)c(C#N)c21 | 31.3 | 15.1* | -0.3 | -12.6 | 74.1* | 6.7
O=C(COc1cc2oc(=O)c3c(c2cc1Cl)CCCC3)NCC1CCC(C(=O)O)CC1 (configuration not stated) | 3.3 | 3.5 | -3.2 | -6.9 | -9.7 | -1.2
O=c1[nH]cnc2sc3c(c12)CCN(Cc1ccccc1)C3 | 15.3 | -8.3 | -38.5 | -12.5 | -5.3 | -1.0
C/C=C(\C)C(=O)Nc1cccc(C2=NOC3(C2)C[C@@H](C(N)=O)N(C(=O)c2cc([N+](=O)[O-])cc([N+](=O)[O-])c2C)C3)c1 (some centres not stated) | -2.1 | 2.5 | -8.2 | -11.0 | -0.6 | -1.8
